Assay outcomes as filed in PubChem BioAssay.
The list is not random: actives were taken first. Their share in the collection is about 3.9%.
Gli-Sufu block – Gli-Sufu pathway antagonists, primary screen, luciferase luminescence, Sufu-KO-LIGHT cells, uHTS; 0.74% of 340,000 active; Sufu-KO-LIGHT fibroblasts, Gli luciferase reporter luminescence; inhibition, % at 5 µM;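 active = inhibition above about 55%, limit read from the data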
CHOP inhibitor – inhibitors of CHOP promoter induction, primary screen, cell-based, unfolded protein response, luciferase reporter | CHO-K1 CHOP-promoter luciferase, tunicamycin-induced, 15-18 h | inhibition, % at 10 µM | 3.8% of 220,000 active | AID 2732, 2010;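 active = compounds that reduced the stress-induced luciferase reporter signal by more than about 70% of percent inhibition, limit read from the data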
Jurkat NFkB inh – inhibitors of induced NF-kB luciferase reporter, primary screen, TCR NF-kB activation inhibitor project, cell-based, luminescence, uHTS | Jurkat, PMA/ionomycin-induced NF-kB luciferase reporter | inhibition, % at 4 µM | 0.53% of 330,000 active | AID 435003, 2010; in the data active = inhibition above about 50%
UPR XBP1 act – activators of adaptive XBP1 UPR arm, primary screen, cell-based, CHO-XBP1 luciferase reporter, luminescence, uHTS; 0.33% of 330,000 active; IRE1-XBP1 UPR activation; percent of tunicamycin response, DMSO as zero; activation, % at 20 µM; AID 463104, 2010;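 active = versus positive control, 20 µM dose yields 30% or more activation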
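Material: IRE1-XBP1 luciferase reporter CHO line / Quantity: one thousand reporter cells per well / Buffer or medium: F12 with 10% serum / Compound: 20 µM single concentration, DMSO 1% / Times: 6 h treatment, 37 °C / Detection: Steady-Glo luciferase glow luminescence, 10 min after reagent addition / Benchmarks: tunicamycin high, DMSO low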
697 NFkB inh – inhibitors of PMA/ionomycin-induced NF-kB reporter, 697 cells, primary screen, B-cell NF-kB inhibitor project, cell-based, luminescence, uHTS; 697 B-cell NF-kB luciferase reporter, 16 h; 0.33% of 330,000 active; inhibition, % at 4 µM; in the data active = inhibition above about 35%
UPR CHOP act – activators of apoptotic CHOP UPR arm, primary screen, cell-based, CHO-CHOP luciferase reporter, luminescence, uHTS; UPR activation; percent of tunicamycin response over DMSO baseline; 0.34% of 330,000 active; activation, % at 10 µM;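 active = at 10 µM dose, activation of 40% or more, normalized to positive control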
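Test system: CHO-CHOP cells, stable luciferase reporter of PERK-eIF2a-CHOP signalling | Quantity: 500 CHO-CHOP cells per well | Buffer or medium: F12 plus 10% serum | Compound dosing: 10 µM single point, 0.5% DMSO | Schedule: 6 h compound treatment, 37 °C | Signal: Luciferase luminescence | Control set: Tunicamycin high control, DMSO low control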
XBP1 UPR conf – IRE1-XBP1 UPR arm activators, confirmation, cell-based, CHO-XBP1 luciferase reporter, luminescence, single concentration. shares compounds with UPR XBP1 act. activation, % at 20 µM. 63% of 1,000 active. AID 485299, 2010;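 active = reporter signal at least 30% of the positive control's activation in two or more of four replicate wells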
Of the large screens only hits and unclear results are named; the others gave an inactive call (follow-up assays come after a bar, where shown).

COc1ccc(/C=N/NC(=O)c2ccc(COc3ccccc3Cl)o2)cc1	none
CCOC(=O)c1ccc(COC(=O)c2ccc3c(c2)-c2ccccc2C3=O)cc1	none
COc1ccc(N(C(=O)Cn2nnc(-c3ccccc3F)n2)C(C(=O)NCC2CCCO2)c2ccc(Cl)cc2)cc1 (stereo not drawn)	UPR XBP1 act 41 | XBP1 UPR conf inactive
CC1(C)CC(=O)C(C=Nc2ccc(C(=O)c3ccccc3)cc2N=CC2=C(O)CC(C)(C)CC2=O)=C(O)C1	UPR XBP1 act 180 | XBP1 UPR conf 268
Cc1nnc(N2CCCC(C(=O)Nc3cc(F)ccc3F)C2)c2nn(-c3ccccc3)c(C)c12 (stereo not drawn)	UPR XBP1 act 41 (no result: CHOP inhibitor) | XBP1 UPR conf inactive
Cc1nnc(N2CCCC(C(=O)NCc3ccc(OC(C)C)cc3)C2)c2nn(-c3ccccc3)c(C)c12 (stereo not drawn)	none (no result: CHOP inhibitor)
Cc1ccc2c(=O)[nH]c(Nc3nc(C)cc(-c4ccccc4)n3)nc2c1	UPR XBP1 act 33 | XBP1 UPR conf 43
Cn1ncc(N=Cc2c(O)ccc3ccccc23)c1C(=O)Nc1cccc(Cl)c1	CHOP inhibitor 76, UPR XBP1 act 99 | XBP1 UPR conf 80
CCC(=O)Nc1ccc(C2=Nn3c(nnc3C(C)C)SC2)cc1	none (no result: CHOP inhibitor)
Cn1c(SCC(=O)NC2CC2)nnc1-c1ccc(Cl)cc1	none (no result: CHOP inhibitor)
CCC(C)Nc1nc2ccccc2n2c(C)nnc12 (stereo not drawn)	none (no result: CHOP inhibitor)
CCN(CC)c1nc(NN)nc(Nc2ccc(C)c(Cl)c2)n1	none (no result: CHOP inhibitor)
COc1ccccc1CNCC(O)Cn1c2ccccc2c2ccccc21 (stereo not drawn)	UPR XBP1 act 30 | XBP1 UPR conf inactive
COc1cc2c(cc1OC)[C@@H](NC(=O)c1ccc(C(F)(F)F)cc1)[C@H](OCc1ccccc1)C2	UPR XBP1 act 36 (no result: CHOP inhibitor, Jurkat NFkB inh) | XBP1 UPR conf inactive
CNc1nc(Nc2ccc([N+](=O)[O-])cc2)nc(OCC(F)(F)F)n1	UPR XBP1 act 122 (no result: CHOP inhibitor) | XBP1 UPR conf inactive
CC(Sc1nncs1)C(=O)Nc1ccc2c(c1)OCCO2 (stereo not drawn)	none (no result: CHOP inhibitor)
COc1ccc(CNC(=O)c2cc(-c3ccc(OC)c(OC)c3)on2)cc1	none
CCOc1cccc2sc(N(CCCN(C)C)C(=O)c3ccc(S(=O)(=O)N(CC)Cc4ccccc4)cc3)nc12	UPR XBP1 act 43 (no result: CHOP inhibitor) | XBP1 UPR conf inactive
COC(=O)c1ccc2c(=O)n(CC3CCCO3)c(SCC(=O)Nc3ccccc3Cl)nc2c1 (stereo not drawn)	UPR XBP1 act 35 | XBP1 UPR conf inactive
Cn1nnnc1Sc1ncnc2scc(-c3ccc(Br)cc3)c12	UPR XBP1 act 100 (no result: CHOP inhibitor) | XBP1 UPR conf 141
CCN(C1CCCCC1)S(=O)(=O)c1cc2c3c(c1)CCN3C(=O)CC2	none (no result: CHOP inhibitor)
Nc1ccccc1C#Cc1ccc([N+](=O)[O-])cc1	none (no result: CHOP inhibitor)
Cc1cc(NC(=O)c2cncc(Br)c2)ccc1NC(=O)c1cc2ccccc2o1	UPR XBP1 act 35 (no result: CHOP inhibitor) | XBP1 UPR conf 81
O=C(COc1ccccc1Cl)NCc1ccccc1	none (no result: CHOP inhibitor)
CN(C)c1ccc(/C=N/NC(=O)c2nnn(-c3nonc3N)c2CN2CCCCCC2)cc1	UPR XBP1 act 59 (no result: CHOP inhibitor) | XBP1 UPR conf inactive
CCc1sc2nc(SCC(=O)Nc3cc(C)on3)n(-c3cccc(OC)c3)c(=O)c2c1C	CHOP inhibitor 89, UPR XBP1 act 40 | XBP1 UPR conf 81
CC1CCN(Cc2c(C(=O)N/N=C/c3ccc(C(C)C)cc3)nnn2-c2nonc2N)CC1	UPR XBP1 act 36 (no result: CHOP inhibitor) | XBP1 UPR conf 74
Cc1ccc(-c2csc(/C(C#N)=C/Nc3ccc4c(c3)OCCO4)n2)cc1	UPR XBP1 act 33 | XBP1 UPR conf inactive
COc1cc(NC(=O)c2cccs2)ccc1NC(=O)c1cc2ccccc2o1	CHOP inhibitor 91, UPR XBP1 act 69 | XBP1 UPR conf 37
O=C(NCc1ccc(F)cc1)C1CCCN1C(=O)Nc1cccc(F)c1 (stereo not drawn)	none (no result: CHOP inhibitor)
Cc1ccc(NS(=O)(=O)c2cc([N+](=O)[O-])ccc2N/N=C/c2sc(N3CCOCC3)nc2-c2ccccc2)c(C)c1	UPR XBP1 act 36 | XBP1 UPR conf 31
Cc1ccc(OCC(=O)Nc2ccc(C)c(F)c2)c([N+](=O)[O-])n1	none (no result: CHOP inhibitor)
CCN(CC)C(=O)OCCc1cc2ccccc2c(=O)o1	none (no result: CHOP inhibitor)
N#Cc1cc2c(nc1SCC(=O)Nc1sc3c(c1C#N)CCC3)CCCC2	UPR XBP1 act 51 | XBP1 UPR conf 30
Cc1ccc(-c2nc3ncccc3o2)cc1NC(=O)c1cccs1	none
COc1ccccc1C(CNC(=O)c1cc(C)nc2ccccc12)N(C)C (stereo not drawn)	none (no result: CHOP inhibitor)
Cc1cccc(N(C)S(=O)(=O)c2ccc(-c3cc(C)no3)s2)c1	none (no result: CHOP inhibitor)
Cc1nc(Nc2nc(-c3ccccc3)cc(=O)[nH]2)nc2ccccc12	UPR XBP1 act 84 (no result: CHOP inhibitor) | XBP1 UPR conf 132
CC(C)c1cccc(-c2ccc3c(c2)S(=O)(=O)c2cccc(C(=O)NC4CCCC4)c2C3=O)c1	UPR XBP1 act 33 (no result: CHOP inhibitor) | XBP1 UPR conf inactive
CC(=O)N1CCN(C(=O)c2cc3c(s2)CCC(C)C3)CC1 (stereo not drawn)	none (no result: CHOP inhibitor)
CCOC(=O)c1c(Nc2ccc(Cl)cc2)sc(/C=C2\C=Nc3ccccc32)c1O	CHOP inhibitor 76, UPR XBP1 act 38 | XBP1 UPR conf inactive
CC1(C2CCC3(C)OC3C2)CO1 (stereo not drawn)	none (no result: CHOP inhibitor, Jurkat NFkB inh, UPR XBP1 act, 697 NFkB inh, UPR CHOP act)
O=C(NC1CCCCC1)c1cccc2c1C(=O)c1ccc(-c3ccc(OC(F)(F)F)cc3)cc1S2(=O)=O	UPR XBP1 act 75 (no result: CHOP inhibitor) | XBP1 UPR conf 67
CCC(C)Nc1nc(N)c([N+](=O)[O-])c(NC2CCCCC2)n1 (stereo not drawn)	UPR XBP1 act 35 (no result: CHOP inhibitor) | XBP1 UPR conf 31
CCOC(=O)c1cccc(NC(=O)C2CCCN2S(=O)(=O)c2cccc3cccnc23)c1 (stereo not drawn)	none
CCCCn1c(N)c(N(C)C(=O)c2cn(-c3ccccc3)nc2-c2ccccc2)c(=O)[nH]c1=O	none (no result: CHOP inhibitor)
CC(=O)Oc1ccc(-c2ccc(C(=O)OCC(=O)N(C)CC(=O)Nc3ccccc3Cl)cc2)cc1	UPR XBP1 act 123 (no result: CHOP inhibitor) | XBP1 UPR conf 137
Cc1cccc(OCCCC(=O)Nc2ccc(N(C)C)cc2)c1	none
CN(Cc1ccccc1)C(=O)c1cccc(NC(=O)Cc2ccc(NC(=O)C3CCCN(C(=O)c4ccccc4)C3)cc2)c1 (stereo not drawn)	none (no result: CHOP inhibitor, Jurkat NFkB inh, UPR XBP1 act, 697 NFkB inh, UPR CHOP act)
